Test results taken from ChEMBL document CHEMBL4251680, “Catecholic Isoquinolines from Portulaca oleracea and Their Anti-inflammatory and β2-Adrenergic Receptor Agonist Activity” (J Nat Prod, 2018).

Assays:
RAW264.7 = assay: cells; conditions: Mus musculus, RAW264.7, 24 h
[1] = biological target: T1, Beta-2 adrenergic receptor (Homo sapiens, UniProt P07550); assay: Agonist activity at human beta2-AR expressed in CHOK1 cells co-expressing Galpha15 at 100 uM measured after 21 secs to 120 secs by Calcium-4 dye based FLIPR assay relative to 1 uM isoproterenol; type: functional, cell-based
How it was run: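 CHO-K1/Gα15 cells stably expressing β2-AR, grown in Ham's F12 with 10% FBS, hygromycin B and zeocin. Plated at 1.5 × 10^4 cells/well, 18 h, then loaded with FLIPR Calcium 4 dye for 1 h at 37 °C and 15 min at room temperature. Compounds from DMSO stocks diluted in HBSS/20 mM HEPES pH 7.4, added at 21 s. Read 120 s; stimulation ratio = (ΔRFU − background) relative to isoproterenol.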
Target sequence in this assay (P07550 whole entry, looked up): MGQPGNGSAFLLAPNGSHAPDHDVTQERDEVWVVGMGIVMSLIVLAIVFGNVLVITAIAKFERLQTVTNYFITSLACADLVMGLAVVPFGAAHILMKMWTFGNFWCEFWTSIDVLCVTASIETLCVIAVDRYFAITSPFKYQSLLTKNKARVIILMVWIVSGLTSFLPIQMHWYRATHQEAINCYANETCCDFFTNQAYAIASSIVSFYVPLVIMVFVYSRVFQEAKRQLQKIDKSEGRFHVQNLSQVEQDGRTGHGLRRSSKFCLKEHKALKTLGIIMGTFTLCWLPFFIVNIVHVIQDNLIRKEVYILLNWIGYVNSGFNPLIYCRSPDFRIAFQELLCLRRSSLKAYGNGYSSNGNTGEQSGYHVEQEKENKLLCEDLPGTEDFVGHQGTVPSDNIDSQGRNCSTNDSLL

[2] = biological target: T1, Beta-2 adrenergic receptor; assay: Agonist activity at human beta2-AR expressed in CHOK1 cells co-expressing Galpha15 measured after 21 secs to 120 secs by Calcium-4 dye based FLIPR assay; type: functional, cell-based
Target sequence in this assay (P07550 whole entry): as the sequence (P07550 whole entry, looked up) above

Compound	EC50 (RAW264.7) [µM]	Activity [1] [%]	EC50 [2] [µM]
O=C1c2cc(O)c(O)cc2CCn2cccc21	225	-11.5	
NCCc1ccc(O)c(O)c1S(=O)(=O)O	310	39.3	
NCCc1ccc(O)c(O)c1 [DOPAMINE]	18	86.4	
C[C@@H]1NCCc2cc(O)c(O)cc21	58.7	35.5	
CC1=NCCc2cc(O)c(O)cc21	209	37.7	
CC(C)C[C@H]1NCCc2cc(O)c(O)cc21	498	70.9	
Oc1cc2c(cc1O)CCN=C2	248	41.1	

The next lines start with the values.

EC50 (RAW264.7) [µM]	Activity [1] [%]	EC50 [2] [µM]	Compound
82.4			O=C(NO)c1ccc(O)c(O)c1
18.1	91.8	5.1	Oc1cc2c(cc1O)C(c1ccco1)=NCC2
36.3	42		CCOC(=O)CC[C@@H]1NCCc2cc(O)c(O)cc21
203	70.6		OCc1ccc(C2=NCCc3cc(O)c(O)cc32)o1
126	0.5		O=C1NCCc2cc(O)c(O)cc21
107	90.8	0.0879	Oc1cc2c(cc1O)[C@@H](Cc1ccccc1)NCC2
35.4	70.2		O=C1CC[C@H]2c3cc(O)c(O)cc3CCN12
87.9	11.4		Oc1cc2c(cc1O)CC[N+](Cc1ccco1)=C2
